The source of these data is ChEMBL document CHEMBL4819149, “A facile reaction to access novel structural sulfonyl-hybridized imidazolyl ethanols as potential DNA-targeting antibacterial agents” (Bioorg Med Chem Lett, 2021).

The test system of data set [1] is DNA. Briefly: Binding affinity to DNA (unknown origin) assessed as red shift in absorption maxima by UV-vis spectrophotometric analysis. The data set is classed as nucleic-acid assay. The method in brief: (§1)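 DNA UV-vis absorption spectra were recorded with increasing test compound concentration, following the 260 nm peak intensity and position. Hypochromism was judged by comparing the summed absorbance of free DNA and free compound with the measured absorbance of the compound-DNA complex.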

Data set [2] has as its system Staphylococcus aureus. Briefly: Antibacterial activity against methicillin-resistant Staphylococcus aureus assessed as bacterial growth inhibition by broth microdilution method. The format is functional. The method in brief: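 MIC read by micro broth dilution; values given in μg/mL.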
For orientation: Broth dilution looks for growth in wells or tubes with falling amounts of substance.

The next data set concerns Acinetobacter baumannii. Briefly: Antibacterial activity against Acinetobacter baumannii assessed as bacterial growth inhibition by broth microdilution method. The data set is classed as functional. The method in brief: (§2)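 MIC values reported in µg/mL, determined by broth microdilution in microdilution plates.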
The test system of data set [3] is Staphylococcus aureus. Briefly: Antibacterial activity against Staphylococcus aureus ATCC 25923 assessed as bacterial growth inhibition by broth microdilution method. The data set is classed as functional. The gist of the method: as §2
The subject of data set [4] is Escherichia coli. Briefly: Antibacterial activity against Escherichia coli ATCC 25922 assessed as bacterial growth inhibition by broth microdilution method. The data set is classed as functional. The gist of the method: as §2
The subject of data set [5] is Staphylococcus aureus. Briefly: Antibacterial activity against Staphylococcus aureus assessed as bacterial growth inhibition by broth microdilution method. The data set is classed as functional. The method in brief: as §2
Data set [6] deals with Enterococcus faecalis. Briefly: Potency index, ratio of sulfathiazole MIC to test compound MIC for Enterococcus faecalis assessed as bacterial growth inhibition by broth microdilution method. The format is functional.
In data set [7] the test system is DNA. Briefly: Binding affinity to DNA (unknown origin) assessed as hypochromic shift by UV-vis spectrophotometric analysis. The format is nucleic-acid assay. The gist of the method: as §1
The test system of data set [8] is Escherichia coli. The experiment in a line: Antibacterial activity against Escherichia coli assessed as bacterial growth inhibition by broth microdilution method. The data set is classed as functional. The method in brief:
as §2

Data set [9] deals with Staphylococcus aureus. Briefly: Potency index, ratio of norfloxacin MIC to test compound MIC for methicillin-resistant Staphylococcus aureus assessed as bacterial growth inhibition by broth microdilution method. The format is functional.
Data set [10] has as its system Staphylococcus aureus. Briefly: Antibacterial activity against methicillin-resistant Staphylococcus aureus measured after 13 passages by broth microdilution method. The data set is classed as functional, organism-based.
In data set [11] the test system is DNA. The experiment in a line: Binding affinity to DNA (unknown origin) assessed as increase in maximum absorption peak of DNA at 260 nm by UV-vis spectrophotometric analysis. The data set is classed as nucleic-acid assay. The gist of the method: as §1
Data set [12] deals with Pseudomonas aeruginosa. Briefly: Antibacterial activity against Pseudomonas aeruginosa assessed as bacterial growth inhibition by broth microdilution method. The format is functional. The method in brief: as §2
A short description of data set [13]: Cytotoxicity against human […] assessed as reduction in cell viability at 100 ug/ml by MTT assay. The format is cell-based. The note with it: dose 100 µg/ml. The method in brief: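 Endothelial […] were exposed to a range of compound concentrations up to 100 µg/mL, and viability was read by MTT assay.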
Data set [14] concerns DNA. Briefly: Binding affinity to methicillin-resistant Staphylococcus aureus DNA assessed as DNA intercalation by competitive neutral red dye displacement based UV-Vis absorbance analysis. The format is nucleic-acid assay.
The subject of data set [15] is Staphylococcus aureus. The experiment in a line: Potency index, ratio of sulfathiazole MIC to test compound MIC for methicillin-resistant Staphylococcus aureus assessed as bacterial growth inhibition by broth microdilution method. The format is functional.
Data set [16] has as its system Pseudomonas aeruginosa. Briefly: Antibacterial activity against Pseudomonas aeruginosa ATCC 27853 assessed as bacterial growth inhibition by broth microdilution method. The format is functional. The gist of the method: as §2
Data set [17] has as its system Enterococcus faecalis. The experiment in a line: Antibacterial activity against Enterococcus faecalis assessed as bacterial growth inhibition by broth microdilution method. The data set is classed as functional. The gist of the method:
as §2

A further data set concerns Calf thymus DNA. The experiment in a line: Binding affinity to calf thymus DNA assessed as DNA intercalation by competitive neutral red dye displacement based UV-Vis absorbance analysis. The following applies: Bos taurus. The method in brief: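 Neutral red (NR) competition: absorbance around 530 nm was followed with test compound and increasing calf thymus DNA, compared against free NR titrated with increasing calf thymus DNA.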

Another data set deals with Klebsiella pneumoniae. The experiment in a line: Antibacterial activity against Klebsiella pneumonia assessed as bacterial growth inhibition by broth microdilution method. The data set is classed as functional. The gist of the method: as §2
Data set [18] concerns Staphylococcus aureus. The experiment in a line: Antibacterial activity against Staphylococcus aureus ATCC 29213 assessed as bacterial growth inhibition by broth microdilution method. The data set is classed as functional. The method in brief: as §2

Converted amounts (≈) assume the structure as drawn. The source made the active and inactive calls.

Broadly, the MIC is the smallest concentration in the dilution series that meets the test's criterion for growth inhibition. Regarding `CCc1nc(C)cn1C(CO)CS(=O)(=O)c1ccc(NC(C)=O)cc1` (stereo unspecified), the outcome in the data set on DNA [1], in the data set with DNA [7], in the data set on Staphylococcus aureus [10], with DNA [11] and with DNA [14] was Active. Moreover, the MIC was determined as 4 µg/mL (≈ 10.9 µM) in the data set on Staphylococcus aureus [2]; 64 µg/mL (≈ 175 µM) in the data set with Acinetobacter baumannii; 128 µg/mL (≈ 350 µM) with Staphylococcus aureus [3]; 32 µg/mL (≈ 87.6 µM) in the data set on Escherichia coli [4]; 64 µg/mL (≈ 175 µM) with Staphylococcus aureus [5]; 64 µg/mL (≈ 175 µM) in the data set on Escherichia coli [8]. Also, the MIC is 128 µg/mL (≈ 350 µM) in the data set on Pseudomonas aeruginosa [12]; 32 µg/mL (≈ 87.6 µM) in the data set with Pseudomonas aeruginosa [16]; 16 µg/mL (≈ 43.8 µM) with Enterococcus faecalis [17]; 128 µg/mL (≈ 350 µM) with Klebsiella pneumoniae; 32 µg/mL (≈ 87.6 µM) in the data set on Staphylococcus aureus [18]. For the same molecule, the Ratio turned out to be 32 with Enterococcus faecalis [6], 2 with Staphylococcus aureus [9] and 16 in the data set with Staphylococcus aureus [15]. Moreover, in data set [13], the Activity result is given as “Non-Toxic”. The result with Calf thymus DNA was inactive.
Regarding `CCn1cc(C(=O)O)c(=O)c2cc(F)c(N3CCNCC3)cc21` [NORFLOXACIN], the MIC in the data set with Staphylococcus aureus [2] is 8 µg/mL (≈ 25.1 µM); in the data set with Acinetobacter baumannii, 8 µg/mL (≈ 25.1 µM); in the data set with Staphylococcus aureus [3], 1 µg/mL (≈ 3.13 µM); with Escherichia coli [4], 512 µg/mL (≈ 1600 µM); in the data set with Staphylococcus aureus [5], 8 µg/mL (≈ 25.1 µM); in the data set with Escherichia coli [8], 512 µg/mL (≈ 1600 µM). The MIC in the data set on Pseudomonas aeruginosa [12] amounted to 256 µg/mL (≈ 802 µM); in the data set on Pseudomonas aeruginosa [16], 16 µg/mL (≈ 50.1 µM); in the data set on Enterococcus faecalis [17], 256 µg/mL (≈ 802 µM); with Klebsiella pneumoniae, 256 µg/mL (≈ 802 µM); with Staphylococcus aureus [18], 1 µg/mL (≈ 3.13 µM). Further, the result in the data set on Staphylococcus aureus [10] was inactive.
Consider `Nc1ccc(S(=O)(=O)Nc2nccs2)cc1` [SULFATHIAZOLE], for which the MIC was 64 µg/mL (≈ 251 µM) in the data set with Staphylococcus aureus [2]; 64 µg/mL (≈ 251 µM) in the data set with Acinetobacter baumannii; 512 µg/mL (≈ 2010 µM) with Staphylococcus aureus [3]; 128 µg/mL (≈ 501 µM) with Escherichia coli [4]; 512 µg/mL (≈ 2010 µM) with Staphylococcus aureus [5]; 256 µg/mL (≈ 1000 µM) in the data set on Escherichia coli [8]. Also, the MIC worked out at 128 µg/mL (≈ 501 µM) in the data set on Pseudomonas aeruginosa [12]; 512 µg/mL (≈ 2010 µM) in the data set on Pseudomonas aeruginosa [16]; 512 µg/mL (≈ 2010 µM) with Enterococcus faecalis [17]; 128 µg/mL (≈ 501 µM) with Klebsiella pneumoniae; 512 µg/mL (≈ 2010 µM) with Staphylococcus aureus [18]. In addition, the result with Staphylococcus aureus [10] was inactive.
As to `Nc1ccc(S(=O)(=O)CC(CO)n2cnc(I)c2)cc1` (stereo unspecified), the MIC came out at 64 µg/mL (≈ 157 µM) in the data set with Staphylococcus aureus [2]; 64 µg/mL (≈ 157 µM) in the data set with Acinetobacter baumannii; 64 µg/mL (≈ 157 µM) in the data set on Staphylococcus aureus [3]; 32 µg/mL (≈ 78.6 µM) in the data set on Escherichia coli [4]; 64 µg/mL (≈ 157 µM) in the data set on Staphylococcus aureus [5]; 64 µg/mL (≈ 157 µM) in the data set on Escherichia coli [8]. The MIC came to 256 µg/mL (≈ 629 µM) with Pseudomonas aeruginosa [12]; 32 µg/mL (≈ 78.6 µM) in the data set with Pseudomonas aeruginosa [16]; 256 µg/mL (≈ 629 µM) in the data set on Enterococcus faecalis [17]; 256 µg/mL (≈ 629 µM) in the data set on Klebsiella pneumoniae; 64 µg/mL (≈ 157 µM) with Staphylococcus aureus [18].
